# In the RNAGym collection of RNA variant scans (doi:10.1126/science.aae0568):
# Fewer inactive variants are shown than the library holds.
# B1: tRNA (parent)
# chain: GUUCCGUUGGCGUAAUGGUAACGCGUCUCCCUCCUAAGGAGAAGACUGCGGGUUCGAGUCCCGUACGGAACG
# Variants of: B1
# Experiment: yeast fitness relative to wild type (ratio to wild type); higher = fitter; tRNA-Arg(CCU), competitive growth, 37 C, YPD
# Method in brief: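 Changes in genotype frequencies gave Darwinian fitness relative to wild type. Frequencies were read by 100-nucleotide paired-end sequencing of gene amplicons before and after pooled Saccharomyces cerevisiae strains, carrying tRNA-Arg(CCU) gene variants at the native locus, were competed in YPD at 37°C for 24 hours in six replicates. A genotype was kept only with ≥ 100 starting reads, and estimates < 0.5 were set to 0.5.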
row,Variant,yeast fitness
1,G23C A37U U47C C55U C60G C66U,≤ 0.5
2,G23A C29A G48A C55A,≤ 0.5
3,C22U U32C C61G A69C,≤ 0.5
4,G23C A43U,0.733
5,G23C C24G C34G C46U U54G,≤ 0.5
6,C24A G56C C61G,≤ 0.5
7,C24A A43U G50A G67A,≤ 0.5
8,C24A A36C,0.531
9,G23C C24U A37C G50C,≤ 0.5
10,G23A C30U C55A G63A,≤ 0.5
11,G23C A65G C66A,≤ 0.5
12,G23A C66U,0.824
13,G23A C66A,0.535
14,G23A C66G,0.659
15,C24A C31G C60U,≤ 0.5
16,C24A A36C G41A U53C,≤ 0.5
17,C24A A36G A42G A43G G48A,≤ 0.5
18,G23C G25A C61U,0.536
19,C24A G48C A70U,≤ 0.5
20,G23A C30U G63A,≤ 0.5
21,C24A C34U C49A A65U,≤ 0.5

row,Variant,yeast fitness
1,C24A C34A A37G A57G A65G,0.544
2,C24A G48A U53G,≤ 0.5
3,G23C A36C A45C G58A G68C,≤ 0.5
4,G23C A37C,0.656
5,G23C A37G,≤ 0.5
6,G23C C30G A37U A45C C46G,≤ 0.5
7,G23A A42U C61G U64A,≤ 0.5
8,C22U U28C C49A,≤ 0.5
9,G23C C31A C62U A70G,≤ 0.5
10,C24A A45G A65U,0.552
11,G23C U47G,0.626
12,G23A C31U A70U,0.528
13,G23A U35C,0.572
14,C24A C33A C34A C62A,≤ 0.5
15,G23A U26G A40C C46G C60G,≤ 0.5
16,C22U U35C A37C,≤ 0.5
17,C24A C34U A40C,≤ 0.5
18,C24A G39C G51A G63A,≤ 0.5
19,C24A C33A C49U U54G G56A,≤ 0.5
20,G23C U28A,0.559
21,G23A C49U A65C,0.523

row,Variant,yeast fitness
1,C24A U26A,0.57
2,G23C A37C A42G C46G C66U,≤ 0.5
3,G23C C24G C33G A40U A70G,≤ 0.5
4,G23A U47C C49U,≤ 0.5
5,C24A G25C U47A,≤ 0.5
6,G23C C30G G63A,≤ 0.5
7,G23C U28A A65G,≤ 0.5
8,G23A A42G C61U,≤ 0.5
9,G23C G39C A42U G52U U53A,≤ 0.5
10,C24A A37C G38A,0.61
11,C24A C61U,0.718
12,G23C G58U,0.565
13,G23C G58A,0.6
14,G23C A65U,0.585
15,G23U C49U C55A C66U,≤ 0.5
16,G23C C27G C55G G56A G58A C66G A70U,≤ 0.5
17,G23A C30U G39A C60G,≤ 0.5
18,G23C G56C,≤ 0.5
19,G23C G56A,0.566
20,G23C C24A G50A A70U,≤ 0.5
21,G23A G48C C55G,≤ 0.5

row,Variant,yeast fitness
1,G23A U26C C29U C33G,≤ 0.5
2,C22U U35C A36C,≤ 0.5
3,C24A G44A U54C G56C,≤ 0.5
4,G23C U28C C46G C62G,≤ 0.5
5,C24A C33G C34U G58C C62U,≤ 0.5
6,G23C G51A C61G A69U,≤ 0.5
7,C24A C27U A40U G44C A57U G67C,≤ 0.5
8,C24A G25A U35A,≤ 0.5
9,G23A A36U G39C C66U,≤ 0.5
10,C24A C31U C46U,0.785
11,C24A G68U,0.654
12,C22U U32C G52A C61U,≤ 0.5
13,G23C G25A G48C,0.594
14,G23A C34U C66U,0.586
15,G23C C27U C29U G51A,0.645
16,C24A G39A C60A C66U,≤ 0.5
17,C22U U54C,0.724
18,C22U U32A C46G G52C C62U,≤ 0.5
19,G23C G63A,0.51
20,G23C G63C,0.594
